Laboratory results reported in ChEMBL document CHEMBL1139397, “Thiazolidinone CFTR inhibitors with improved water solubility identified by structure-activity analysis” (Bioorg Med Chem, 2008).
Activity calls are given as the source filed them. No cut-off for these calls is given here.

tested on: not listed separately; assay: Cytotoxicity against rat FRT cells assessed as cell viability at 20 uM after 48 hrs by crystal violet staining; assay type: cell-based
Method in brief: (§1)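 Confluent FRT monolayers exposed to compound for 2 days. Cells were then washed three times, fixed for 30 min and stained with 0.5% crystal violet for 10 min. Dye was extracted in Sorenson's buffer (0.1 M sodium citrate, 50% ethanol, pH 4.2) and read at 650 nm. Percent staining was taken from 8 replicate wells relative to cell-free blanks and vehicle-treated cells.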

First: Cc1c(N2C(=O)/C(=C/c3ccc(C(=O)O)cc3)SC2=S)cccc1C(F)(F)F
Second: O=C(O)c1ccc(/C=C2\SC(=S)N(c3cccc(C(F)(F)F)c3)C2=O)cc1
The Activity of the first is higher: 89% for the first, 86% for the second.

Going from `O=C1/C(=C/c2ccc(-c3nn[nH]n3)cc2)SC(=S)N1c1cccc(C(F)(F)F)c1` to `O=C(O)c1ccc(/C=C2\SC(=O)N(c3cccc(C(F)(F)F)c3)C2=O)cc1`, the Activity rises from 87% to 93%.

biological target: Cystic fibrosis transmembrane conductance regulator (Homo sapiens, UniProt P13569); assay: Inhibition of human wild type CFTR expressed in rat FRT cells assessed as chloride current by short-circuit current measurements; assay type: cell-based
Method in brief: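 FRT cells stably expressing human wildtype CFTR were grown on filters to >1,000 Ω·cm2. Basolateral membrane permeabilized with amphotericin B (250 μg/ml, 30 min). Apical Cl− current was measured under a gradient: basolateral 130 mM NaCl buffer, pH 7.3; apical 65 mM NaCl replaced by gluconate. Solutions at 37 °C under 95% O2/5% CO2. CFTR activated with 100 μM CPT-cAMP, then inhibitor added at increasing concentrations. IC50 fitted from concentration-inhibition data.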

`O=C1/C(=C/c2cc(Br)c(O)c(Br)c2)SC(=S)N1c1cccc(C(F)(F)F)c1` and `O=C1/C(=C/c2cc(Br)c(O)c(Br)c2O)SC(=S)N1c1cccc(C(F)(F)F)c1` are within 1.5-fold of each other in IC50: 7 µM for the first, 8 µM for the second.

`O=C(O)c1ccccc1/C=C1\SC(=S)N(c2ccccc2C(F)(F)F)C1=O` and `O=C(O)c1cccc(/C=C2\SC(=S)N(c3ccccc3C(F)(F)F)C2=O)c1` are within 1.5-fold of each other in IC50: 18 µM for the first, 19 µM for the second.

Compared with `O=C1/C(=C/c2ccc(O)c(O)c2O)SC(=S)N1c1cccc(C(F)(F)F)c1`, `O=C1/C(=C/c2cc(O)c(O)c(O)c2)SC(=S)N1c1cccc(C(F)(F)F)c1` is 2.5-fold lower in IC50: 28 µM for the first, 11 µM for the second.

Going from `O=C(O)c1cccc(/C=C2\SC(=S)N(c3ccc(F)c(C(F)(F)F)c3)C2=O)c1` to `O=C(O)c1ccc(/C=C2\SC(=S)N(c3ccc(F)c(C(F)(F)F)c3)C2=O)cc1`, the IC50 falls from 5 µM to 1.5 µM (3.3-fold). The second is the more potent here.

`O=C(O)c1ccccc1/C=C1\SC(=S)N(c2cccc(C(F)(F)F)c2)C1=O` and `O=C(O)c1ccccc1/C=C1\SC(=S)N(c2ccc(C(F)(F)F)cc2)C1=O` are within 1.5-fold of each other in IC50: 15 µM for the first, 20 µM for the second.

Compared with `O=C(O)COc1cccc(/C=C2\SC(=S)N(c3cccc(C(F)(F)F)c3)C2=O)c1`, `O=C(O)c1cccc(/C=C2\SC(=S)N(c3cccc(C(F)(F)F)c3)C2=O)c1` is 20-fold lower in IC50: 30 µM for the first, 1.5 µM for the second. The second is the more potent here.

`Cc1cccc(N2C(=O)/C(=C/c3ccc(C(=O)O)cc3)SC2=S)c1` and `Cc1cccc(N2C(=O)/C(=C/c3ccc(C(=O)O)cc3)SC2=S)c1C` are within 1.5-fold of each other in IC50: 5 µM for the first, 7 µM for the second.

`O=C(O)c1ccc(/C=C2\SC(=S)N(c3ccccc3C(F)(F)F)C2=O)cc1` and `O=C(O)c1cc(/C=C2\SC(=S)N(c3ccccc3C(F)(F)F)C2=O)ccc1O` are within 1.5-fold of each other in IC50: 12 µM for the first, 14 µM for the second.

`O=C1/C(=C/c2ccc(S(=O)(=O)O)cc2)SC(=S)N1c1cccc(C(F)(F)F)c1` and `O=C1/C(=C/c2ccc(O)cc2)SC(=S)N1c1cccc(C(F)(F)F)c1` are within 1.5-fold of each other in IC50: 29 µM for the first, 24 µM for the second.

First: O=C(O)c1ccc(CC2SC(=S)N(c3cccc(C(F)(F)F)c3)C2=O)cc1 (stereo unspecified)
Second: O=C(O)c1ccc(NC(=S)C2SC(=S)N(c3cccc(C(F)(F)F)c3)C2=O)cc1 (stereo unspecified)
The IC50 of the first is 3-fold higher: 27 µM for the first, 9 µM for the second.

Going from `O=C1C(C(=S)Nc2ccc(S(=O)(=O)O)o2)SC(=S)N1c1cccc(C(F)(F)F)c1` (stereo unspecified) to `O=C1/C(=C/c2ccc(S(=O)(=O)O)cc2S(=O)(=O)O)SC(=S)N1c1cccc(C(F)(F)F)c1`, the IC50 rises from 27 µM to 50 µM (1.9-fold).

`O=C(O)c1cccc(/C=C2\SC(=S)N(c3ccc(C(F)(F)F)cc3)C2=O)c1` and `O=C(O)c1ccc(/C=C2\SC(=S)N(c3ccc(C(F)(F)F)cc3)C2=O)cc1` are within 1.5-fold of each other in IC50: 13 µM for the first, 15 µM for the second.

`O=C(O)c1ccc(/C=C2\SC(=S)N(c3cc(C(F)(F)F)cc(C(F)(F)F)c3)C2=O)cc1` and `O=C(O)c1ccc(/C=C2\SC(=S)N(c3cc(C(F)(F)F)ccc3Cl)C2=O)cc1` are within 1.5-fold of each other in IC50: 14 µM for the first, 20 µM for the second.

Compared with `O=C(O)c1ccc(NC2=C(Cl)C(=O)N(c3cccc(C(F)(F)F)c3)C2=O)cc1`, `O=C(O)c1ccc(SC2CC(=O)N(c3cccc(C(F)(F)F)c3)C2=O)cc1` (stereo unspecified) is 5.1-fold lower in IC50: 36 µM for the first, 7 µM for the second. The second is the more potent here.

Going from `O=C1S/C(=C\c2ccc(-c3nn[nH]n3)cc2)C(=O)N1c1cccc(C(F)(F)F)c1` to `O=C1/C(=C/c2ccncc2)SC(=S)N1c1cccc(C(F)(F)F)c1`, the IC50 rises from 17 µM to 28 µM (1.6-fold).

`O=C(O)c1cc(Nc2nc(-c3cccc(C(F)(F)F)c3)cs2)ccc1O` and `O=C(O)c1ccc(Nc2nc(-c3cccc(C(F)(F)F)c3)cs2)cc1` are within 1.5-fold of each other in IC50: 32 µM for the first, 28 µM for the second.

First: O=C(O)c1cc(/C=C2\SC(=S)N(c3ccc(C(F)(F)F)cc3)C2=O)ccc1O
Second: O=C(O)c1cc(/C=C2\SC(=S)N(c3cccc(C(F)(F)F)c3)C2=O)ccc1O
The IC50 of the first is 18-fold higher: 25 µM for the first, 1.4 µM for the second.

`O=C(O)c1ccc(/C=C2\SC(=S)N(c3ccc(Cl)c(C(F)(F)F)c3)C2=O)cc1` gave an IC50 of 15 µM.

In the case of `O=C1/C(=C/c2ccc(O)c(O)c2)SC(=S)N1c1cccc(C(F)(F)F)c1`, the Activity is reported as “inactive”.
With `COc1cc(Br)ccc1/C=C1\SC(=S)N(c2cccc(C(F)(F)F)c2)C1=O` the Activity was “inactive”.
In the case of `NCCNC(=O)c1ccc(/C=C2\SC(=S)N(c3cccc(C(F)(F)F)c3)C2=O)cc1`, the Activity is reported as “inactive”.
With `O=C(O)c1ccc(/C=C2\SC(=S)N(Cc3cccc(C(F)(F)F)c3)C2=O)cc1` the Activity was “inactive”.
For `O=C(NCCO)c1ccc(/C=C2\SC(=S)N(c3cccc(C(F)(F)F)c3)C2=O)cc1`, the Activity was “inactive”.
For `O=C(O)c1ccc(-n2cc(-c3cccc(C(F)(F)F)c3)nn2)cc1`, the Activity was “inactive”.
With `O=C(O)c1ccc(-n2cc(-c3ccc(C(F)(F)F)cc3)nn2)cc1` the Activity was “inactive”.
In the case of `O=C(O)c1ccc(Nc2nnc(-c3cccc(C(F)(F)F)c3)s2)cc1`, the Activity is reported as “inactive”.
With `COc1c(Br)cc(/C=C2\SC(=S)N(c3cccc(C(F)(F)F)c3)C2=O)c(O)c1Br` the Activity was “inactive”.
In the case of `COc1ccc(/C=C2\SC(=S)N(c3cccc(C(F)(F)F)c3)C2=O)cc1`, the Activity is reported as “inactive”.
In the case of `NC(=O)c1ccc(/C=C2\SC(=S)N(c3cccc(C(F)(F)F)c3)C2=O)cc1`, the Activity is reported as “inactive”.
In the case of `O=C(O)c1cc(Nc2nnc(-c3cccc(C(F)(F)F)c3)s2)ccc1O`, the Activity is reported as “inactive”.
With `CCOC(=O)c1ccc(/C=C2\SC(=S)N(c3cccc(C(F)(F)F)c3)C2=O)cc1` the Activity was “inactive”.
With `CC(=O)OCOC(=O)c1ccc(/C=C2\SC(=S)N(c3cccc(C(F)(F)F)c3)C2=O)cc1` the Activity was “inactive”.

tested on: not listed separately; assay: Cytotoxicity against rat FRT cells assessed as cell viability at 50 uM after 48 hrs by crystal violet staining; assay type: cell-based; method in brief: as §1

First: Cc1c(N2C(=O)/C(=C/c3ccc(C(=O)O)cc3)SC2=S)cccc1C(F)(F)F
Second: O=C(O)c1ccc(/C=C2\SC(=O)N(c3cccc(C(F)(F)F)c3)C2=O)cc1
The Activity of the first is lower: 72% for the first, 91% for the second.

Work on `O=C1/C(=C/c2ccc(-c3nn[nH]n3)cc2)SC(=S)N1c1cccc(C(F)(F)F)c1` yielded an Activity of 73%.
